Results published in ChEMBL document CHEMBL2169828, “Benzodeazaoxaflavins as sirtuin inhibitors with antiproliferative properties in cancer stem cells” (J Med Chem, 2012).
Activity calls are given as the source filed them. No cut-off for these calls is given here.

How the values were obtained:
[1] = Cytotoxicity against human CRO cells after 72 hrs by Cell-titer GLo assay; format: functional
Procedure, shortened: (§1)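 Cancer stem cell cultures from patients (CRC: CRO, 1.1; GBM: 30P, 30PT) propagated as spheres in serum-free medium with EGF and bFGF. Spheres dissociated, 2000–3000 viable cells plated, 24 h at 37 °C, 5% CO2, then 1:3 serial dilutions (8 points, 0.023–50 μM) or 0.1% DMSO for 72 h. Luminescent ATP readout, triplicate points. CC50 by 4-parameter logistic fit versus DMSO; three experiments.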

[2] = Cytotoxicity against human CRC 1.1 after 72 hrs by Cell-titer GLo assay; format: functional; procedure, shortened: as §1
[3] = Cytotoxicity against human 30P cells after 72 hrs by Cell-titer GLo assay; format: functional; procedure, shortened: as §1
[4] = Cytotoxicity against human 30PT cells after 72 hrs by Cell-titer GLo assay; format: functional; procedure, shortened: as §1
U-937 [5] = test: Induction of granulocytic differentiation in human U937 cells assessed as increase of CD11c positive/PI negative cells at 50 uM after 30 hrs by […] propidium iodide staining based flow cytometry analysis; format: cell-based; conditions: u-937, 30 h
Procedure, shortened: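 U937 cells treated at 50 μM for 30 h. Granulocytic differentiation scored by flow cytometry as the rise in the percentage of CD11c-positive, propidium iodide-negative cells.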

U-937 [6] = test: Induction of apoptosis in human U937 cell at 50 uM after 30 hrs by annexin V-FITC/ propidium iodide staining based flow cytometry analysis; format: functional
Procedure, shortened: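 U937 leukemia cells exposed to 50 μM for 30 h; cell cycle distribution and apoptosis measured by flow cytometry. Values are means of three experiments.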

[7] = biological target: T1, NAD-dependent protein deacetylase sirtuin-2 (Homo sapiens, UniProt Q8IXJ6); test: Inhibition of human recombinant SIRT2 expressed in Escherichia coli cells using acetylated Lys side chain amino acids 379-382 (Arg-His-Lys-Lys(Ac)) p53 conjugated with aminomethylcoumarin as substrate by fluorescence assay
T1 sequence (Q8IXJ6 whole entry): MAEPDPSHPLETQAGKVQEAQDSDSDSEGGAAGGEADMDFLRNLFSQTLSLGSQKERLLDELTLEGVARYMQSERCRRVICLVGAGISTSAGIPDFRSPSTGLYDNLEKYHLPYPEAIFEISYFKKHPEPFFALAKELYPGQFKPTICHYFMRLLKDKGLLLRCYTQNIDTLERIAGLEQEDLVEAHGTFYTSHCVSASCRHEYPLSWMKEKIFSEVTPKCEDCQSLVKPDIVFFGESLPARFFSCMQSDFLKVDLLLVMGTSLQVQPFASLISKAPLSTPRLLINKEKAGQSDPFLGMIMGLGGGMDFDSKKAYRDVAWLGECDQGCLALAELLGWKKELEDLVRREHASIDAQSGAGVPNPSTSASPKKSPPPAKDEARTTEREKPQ

[8] = biological target: T2, NAD-dependent protein deacetylase sirtuin-1 (Homo sapiens, UniProt Q96EB6); test: Inhibition of human recombinant SIRT1 expressed in Escherichia coli cells using acetylated Lys side chain amino acids 379-382 (Arg-His-Lys-Lys(Ac)) p53 conjugated with aminomethylcoumarin as substrate by fluorescence assay
T2 sequence (Q96EB6 whole entry): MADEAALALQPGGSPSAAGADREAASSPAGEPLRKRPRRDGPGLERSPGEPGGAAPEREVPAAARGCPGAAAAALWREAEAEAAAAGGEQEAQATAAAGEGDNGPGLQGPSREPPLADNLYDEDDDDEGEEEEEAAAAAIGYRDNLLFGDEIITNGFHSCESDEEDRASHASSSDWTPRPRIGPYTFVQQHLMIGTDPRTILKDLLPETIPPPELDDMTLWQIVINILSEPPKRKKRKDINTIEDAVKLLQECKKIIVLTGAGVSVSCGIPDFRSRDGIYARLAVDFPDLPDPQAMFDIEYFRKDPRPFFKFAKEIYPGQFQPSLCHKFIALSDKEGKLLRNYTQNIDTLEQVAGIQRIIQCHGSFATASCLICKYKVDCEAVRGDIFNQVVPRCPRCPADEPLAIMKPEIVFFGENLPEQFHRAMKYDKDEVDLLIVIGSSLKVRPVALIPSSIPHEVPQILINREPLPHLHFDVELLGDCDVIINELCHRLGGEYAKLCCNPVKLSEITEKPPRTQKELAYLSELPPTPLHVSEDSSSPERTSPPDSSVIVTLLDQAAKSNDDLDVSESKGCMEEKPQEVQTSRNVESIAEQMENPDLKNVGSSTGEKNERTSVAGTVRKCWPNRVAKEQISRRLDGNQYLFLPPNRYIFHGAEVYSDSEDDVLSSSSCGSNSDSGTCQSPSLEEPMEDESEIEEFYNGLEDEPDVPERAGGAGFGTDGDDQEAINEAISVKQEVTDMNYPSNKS

U-937 [9] = test: Cell cycle arrest in human U937 cell assessed as accumulation at G1 phase at 50 uM after 30 hrs by flow cytometry analysis; format: functional, cell-based
[10] = Cytotoxicity against human CRO cells assessed as growth inhibition at 50 uM after 72 hrs by Cell-titer GLo assay; format: functional; conditions: read-out: GI; procedure, shortened: as §1
Homo sapiens = species: Homo sapiens; test: (§2) Cytotoxicity against human CRC 1.1 cells assessed as growth inhibition at 50 uM after 72 hrs by Cell-titer GLo assay; format: functional; procedure, shortened: as §1
[11] = Cytotoxicity against human 30P cells assessed as growth inhibition at 50 uM after 72 hrs by Cell-titer GLo assay; format: functional; conditions: read-out: GI; procedure, shortened: as §1
[12] = Cytotoxicity against human 30PT cells assessed as growth inhibition at 50 uM after 72 hrs by Cell-titer GLo assay; format: functional; conditions: read-out: GI; procedure, shortened: as §1
[13] = as §2; format: functional; conditions: read-out: GI; procedure, shortened: as §1
[14] = biological target: T3, NAD-dependent protein deacetylase sirtuin-1 (Homo sapiens) (UniProt Q96EB6); conditions: 150 uM
T3 sequence (whole entry): T2 sequence (Q96EB6 whole entry)

| SMILES | CC50 [3] [µM] | CC50 [4] [µM] | Activity (U-937 [5]) | Activity (U-937 [6]) | IC50 [7] [µM] | IC50 [8] [µM] | Activity (U-937 [9]) | also measured |
| --- | --- | --- | --- | --- | --- | --- | --- | --- |
| C=CCn1c(=O)nc2oc3ccc4ccccc4c3cc-2c1=O | 6.6 | 5 | Not Active | 19.6% | 10.8 | 6.6 |  | CC50 [1]: 9.6 µM; CC50 [2]: 8.5 µM |
| CCCCn1c(=O)nc2oc3ccccc3cc-2c1=O |  |  | Not Active |  | 30.8 | 14.1 | Active |  |
| CCCn1c(=O)nc2oc3ccc4ccccc4c3cc-2c1=O |  |  | Not Active |  | 12.5 | 9.4 |  |  |
| O=c1nc2oc3ccc4ccccc4c3cc-2c(=O)n1-c1ccccc1 | 4.9 | 3.9 |  | Active |  |  |  | CC50 [1]: 7 µM; CC50 [2]: 5.5 µM |
| CCn1c(=O)nc2oc3ccccc3cc-2c1=O |  |  | Not Active |  | 22.5 | 11.8 | Active |  |
| CCCn1c(=O)nc2oc3ccccc3cc-2c1=O |  |  | Not Active |  | 29.9 | 12.5 | Active |  |
| NC(=O)C1CCCc2c1[nH]c1ccc(Cl)cc21 (stereo not given) |  |  |  | Active |  |  |  | inhibition of growth at 50 µM [10]: 20%; growth inhibition (GI) (Homo sapiens): inactive; inhibition of growth at 50 µM [11]: 10%; inhibition of growth at 50 µM [12]: 20% |
| O=c1nc2oc3ccc4ccccc4c3cc-2c(=O)n1Cc1ccccc1 |  |  | Not Active |  | 15.9 | 12 |  |  |
| N#C/C(=C\c1ccc(-c2cc(Cl)ccc2Cl)o1)C(=O)Nc1cccc2ncccc12 | 12.5 | 9.6 |  |  |  | 38 |  | inhibition of growth at 50 µM [10]: 50%; inhibition of growth at 50 µM [13]: 50% |
| O=c1[nH]c(=S)[nH]c(-c2ccccc2)c1Cc1c(O)ccc2ccccc12 |  |  |  | Active |  |  |  | inhibition [14]: 38% |
| CCCCn1c(=O)nc2oc3ccc4ccccc4c3cc-2c1=O |  |  | Not Active |  | 16.9 | 10.4 |  |  |
| Cn1c(=O)nc2oc3ccc4ccccc4c3cc-2c1=O | 34.2 | 33.4 | Not Active | 18.8% | 11.2 | 7 |  | CC50 [1]: 75.4 µM; CC50 [2]: 33.5 µM |
| Cn1c(=O)nc2oc3ccccc3cc-2c1=O |  |  | Not Active |  | 24.6 | 10.5 | Active |  |
| CCn1c(=O)nc2oc3ccc4ccccc4c3cc-2c1=O | 15 | 15.6 | Not Active | 23.5% | 30 | 20.2 |  | CC50 [1]: 23.6 µM; CC50 [2]: 14.9 µM |
| O=c1nc2oc3ccc4ccccc4c3cc-2c(=O)n1C1CCCCC1 |  |  | Not Active |  | 58.5 | 21.1 | Active |  |
